Common to all, as to assay type: functional
Settings in all cases: read-out: ED50 (the source's name)

The nature of assay [1]: Cytotoxicity against human HEPA 59T/VGH cells by methylene blue staining method. Summed up: (§1)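 Tumor cells cultured in RPMI-1640 medium and exposed to test sample for 72 h. Growth inhibition read by methylene blue staining (absorbance). ED50 taken as the concentration giving 50% reduction of absorbance relative to untreated cells.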
The next assay concerns HeLa. Put plainly: Cytotoxicity against human HeLa cells by methylene blue staining method. A digest of the protocol:
as §1

The test system of the next assay is KB. The assay can be described thus: Cytotoxicity against human KB cells by methylene blue staining method. A digest of the protocol: as §1

Each structure is given as a SMILES string. In brackets after ≈: the same amount, converted by molar mass.

Regarding `C=C1C(=O)O[C@H]2/C=C(/C)[C@H](O)C[C@H]3O[C@@]3(C)C[C@@H](OC(=O)/C(C)=C/C)[C@@H]12`, the values for the EC50 (in assay [1]; with HeLa; in the assay with KB) were 4.4 µg/mL (≈ 12.1 µM), 3.1 µg/mL (≈ 8.55 µM) and 3.2 µg/mL (≈ 8.83 µM), respectively.

As to `COc1cccc2c1C(=O)c1c(O)c3c(c(O)c1C2=O)C[C@@](O)(C(=O)CO)C[C@@H]3O[C@H]1C[C@H](N)[C@H](O)[C@H](C)O1` [DOXORUBICIN], the EC50 worked out at 0.19 µg/mL (≈ 0.35 µM) in assay [1], 0.14 µg/mL (≈ 0.258 µM) with HeLa and 0.15 µg/mL (≈ 0.276 µM) in the assay with KB.

`C=C1C(=O)O[C@H]2/C=C(\C)C(=O)[C@@H]3O[C@H]3[C@](C)(O)C[C@@H](OC(=O)/C(C)=C/C)[C@@H]12` [EUPAKIRUNSIN E]: the EC50 (in assay [1]; in the assay on HeLa; with KB) was above 20 µg/mL each time.

On to `C=C1C(=O)O[C@H]2[C@H]1[C@H](OC(=O)/C(C)=C/C)C[C@H](C)[C@H](O)CC(=O)[C@]1(C)O[C@H]21` [EUPAKIRUNSIN C], for which the results for the EC50 (in assay [1]; in the assay on HeLa; with KB) were 8.6 µg/mL (≈ 22.7 µM), 7.1 µg/mL (≈ 18.8 µM) and 8.1 µg/mL (≈ 21.4 µM), respectively.

As to `C=C1C(=O)O[C@@H]2/C=C(\C)C(=O)/C=C/[C@](C)(O)C[C@@H](OC(=O)/C(C)=C/C)[C@@H]12` [EUPAHELIANGOLIDE A], the EC50 is 3.5 µg/mL (≈ 9.71 µM) in assay [1], 3.3 µg/mL (≈ 9.16 µM) in the assay on HeLa and 3.5 µg/mL (≈ 9.71 µM) in the assay on KB.

For `C=C1C(=O)O[C@H]2[C@H]1[C@H](OC(=O)/C(C)=C/C)CC(=C)[C@H](O)[C@@H]1O[C@@H]1[C@]1(C)O[C@H]21` [EUPAKIRUNSIN A], the EC50 was 4.4 µg/mL (≈ 11.7 µM) in assay [1], 8.9 µg/mL (≈ 23.6 µM) in the assay on HeLa and 5.5 µg/mL (≈ 14.6 µM) in the assay with KB.

On to `C=C1C(=O)O[C@H]2/C=C(/COC(C)=O)[C@@H](O)C[C@H]3O[C@@]3(C)C[C@@H](OC(=O)/C(C)=C/C)[C@@H]12`, for which the EC50 in assay [1] was found to be 7 µg/mL (≈ 16.6 µM); in the assay with HeLa, 7.5 µg/mL (≈ 17.8 µM); with KB it was 4.3 µg/mL (≈ 10.2 µM).

In the case of `C=C1C(=O)O[C@H]2/C=C(\C)[C@H](O)/C=C\[C@](C)(O)C[C@@H](OC(=O)/C(C)=C/C)[C@@H]12` [EUPAKIRUNSIN B], the EC50 (in assay [1]; in the assay on HeLa; with KB) was above 20 µg/mL each time.

Regarding `C=C1C(=O)O[C@H]2/C=C(\C)[C@]3(O)CC[C@](C)(C[C@@H](OC(=O)/C(C)=C/C)[C@@H]12)O3` [EUPAKIRUNSIN D], the EC50 was 5 µg/mL (≈ 13.8 µM) in assay [1], 5.8 µg/mL (≈ 16 µM) in the assay on HeLa and 4.8 µg/mL (≈ 13.2 µM) in the assay with KB.

In the case of `C=C1C(=O)O[C@H]2/C=C(/C)[C@@H](O)C[C@H]3O[C@@]3(C)C[C@@H](OC(=O)/C(C)=C/C)[C@@H]12` [HELIANGIN], the results for the EC50 (in assay [1]; in the assay on HeLa; with KB) were 2 µg/mL (≈ 5.52 µM), 4.4 µg/mL (≈ 12.1 µM) and 1.8 µg/mL (≈ 4.97 µM), respectively.

The values are drawn from ChEMBL document CHEMBL1158764, “Cytotoxic sesquiterpene lactones from Eupatorium kiirunense, a coastal plant of Taiwan” (2005).
